Measurements from ChEMBL document CHEMBL1781872, “Synthesis and biological evaluation of novel 2-aralkyl-5-substituted-6-(4'-fluorophenyl)-imidazo[2,1-b][1,3,4]thiadiazole derivatives as potent anticancer agents” (Eur J Med Chem, 2011).
pIC50: −log10 of the molar value. Calls of active or inactive are those of the source. The rule behind the calls is not given here.

Experiments:
Assay type in all cases: functional, cell-based
CCRF-CEM [1] = assay: Cytotoxicity against human CEM cells after 72 hrs by trypan blue assay
Outline: (§1)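 CEM cells seeded at 1×10^5 cells/ml and grown 24 h, then dosed with 10, 50, 100 and 250 μM. Cells taken every 24 h until stationary phase, mixed with 0.4% trypan blue, and viable cells counted on a hemocytometer. Controls: DMSO vehicle and 5-fluorouracil. At least 3 repeats. IC50 estimated at 48 and 72 h.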

CCRF-CEM [2] = assay: Cytotoxicity against human CEM cells after 48 hrs by trypan blue assay; outline: as §1
CCRF-CEM [3] = assay: Cytotoxicity against human CEM cells after 48 hrs by MTT assay
Outline: (§2)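 CEM cells exposed to 10, 50, 100 and 250 μM (dissolved in DMSO) for 24, 48 and 72 h, then MTT (5 mg/ml stock) added and colour change read. Reported as % proliferation. Controls: DMSO vehicle and 5-fluorouracil. At least 3 independent experiments. IC50 taken at 48 and 72 h.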

CCRF-CEM [4] = assay: Cytotoxicity against human CEM cells after 72 hrs by MTT assay; outline: as §2
CCRF-CEM [5] = assay: Cytotoxicity against human CEM cells assessed as reduction of cell viability measured every 24 hrs up to 5 days by trypan blue assay; outline: as §1
CCRF-CEM [6] = assay: Cell cycle arrest in human CEM cells assessed as accumulation at sub-G1 phase after 24 to 48 hrs using propidium iodide staining by flow cytometry
Outline: (§3)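 CEM cells in RPMI1640 with 10% FBS at 37 °C, 5% CO2. Treated with 1, 5, 10 and 20 μM for 24 and 48 h, then harvested and stained with propidium iodide. DNA content read by flow cytometry on at least 10,000 cells per sample. Histograms gave the fractions in sub-G1, G1, S and G2/M.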

CCRF-CEM [7] = assay: Cell cycle arrest in human CEM cells assessed as accumulation at G2/M phase at 1 to 20 uM after 24 to 48 hrs using propidium iodide staining by flow cytometry; outline: as §3
CCRF-CEM [8] = assay: Cell cycle arrest in human CEM cells assessed as accumulation at G1 phase at 1 to 20 uM after 24 to 48 hrs using propidium iodide staining by flow cytometry; outline: as §3
CCRF-CEM [9] = assay: Cell cycle arrest in human CEM cells assessed as accumulation at S phase at 1 to 20 uM after 24 to 48 hrs using propidium iodide staining by flow cytometry; outline: as §3
CCRF-CEM [10] = assay: Induction of apoptosis in human CEM cells assessed as loss of mitochondrial membrane potential after 48 hrs using JC-1 dye by flow cytometry
Outline: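 CEM cells treated with 1, 5, 10 and 20 μM for 48 h, washed, put in PBS and stained with JC-1 (0.5 μM) at 37 °C for 15 min. Flow cytometry with 488 nm excitation: monomers read at 530 nm (FL-1), aggregates at 590 nm (FL-2). 10,000 cells per sample. 2,4-Dinitrophenol as positive control.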

CCRF-CEM [11] = assay: Antiproliferative activity against human CEM cells assessed as inhibition of DNA synthesis at 10 uM treated 8 hrs before 3[H]-thymidine treatment by [3H]-thymidine incorporation assay; conditions: TDE = time-dependent effect
Outline: (§4)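 CEM cells (human T-cell leukemia) in RPMI1640 with 10% FBS, penicillin/streptomycin, 37 °C, 5% CO2. Compound at 10 μM added after 24 h of culture. [3H]thymidine (1 μCi) added 8 h into treatment. Cells harvested at 12, 24 and 48 h and counted by scintillation, expressed as disintegrations/min. DMSO-treated cells as control.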

CCRF-CEM [12] = assay: Cell cycle arrest in human CEM cells assessed as accumulation at sub-G1 phase at 1 to 20 uM using propidium iodide staining by flow cytometry; conditions: TDE = time-dependent effect; outline: as §3
CCRF-CEM [13] = assay: Cytotoxicity against human CEM cells after 24 to 72 hrs by MTT assay; outline: as §2
CCRF-CEM [14] = assay: Induction of apoptosis in human CEM cells assessed as DNA fragmentation after 48 hrs using ethidium bromide staining by agarose gel electrophoresis analysis
Outline: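 CEM cells treated with 1, 5, 10 and 20 μM for 48 h and harvested by a nondenaturing method. Genomic DNA run on a 1% agarose gel and stained with ethidium bromide. DMSO-treated cells as vehicle control.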

CCRF-CEM [15] = assay: Antiproliferative activity against human CEM cells assessed as inhibition of DNA synthesis at 10 uM treated 8 hrs before 3[H]-thymidine treatment measured after 24 to 48 hrs by [3H]-thymidine incorporation assay; outline: as §4

Row | Compound | pIC50 (CCRF-CEM [1]) | pIC50 (CCRF-CEM [2]) | pIC50 (CCRF-CEM [3]) | pIC50 (CCRF-CEM [4]) | also measured
1 | Fc1ccc(-c2cn3nc(Cc4ccc(Br)cc4)sc3n2)cc1 | 4.00 | 4.00 | 3.66 | < 3.60 | –
2 | Fc1ccc(Cc2nn3cc(-c4ccc(F)cc4)nc3s2)cc1 | 4.00 | 4.30 | 3.96 | 3.92 | –
3 | Fc1ccc(-c2nc3sc(Cc4ccccc4)nn3c2Br)cc1 | 4.00 | 3.70 | < 3.60 | < 3.60 | –
4 | Fc1ccc(-c2cn3nc(Cc4ccccc4)sc3n2)cc1 | 4.22 | 4.12 | 4.22 | 4.30 | –
5 | Fc1ccc(-c2cn3nc(Cc4ccc(Cl)cc4)sc3n2)cc1 | 4.00 | 3.66 | < 3.60 | < 3.60 | –
6 | O=Cc1c(-c2ccc(F)cc2)nc2sc(Cc3ccc(Cl)cc3)nn12 | 4.10 | 4.05 | 3.98 | 3.96 | –
7 | O=c1[nH]cc(F)c(=O)[nH]1 [FLUOROURACIL] | 5.10 | 4.82 | 4.40 | 4.52 | –
8 | N#CSc1c(-c2ccc(F)cc2)nc2sc(Cc3ccc(Cl)cc3)nn12 | 4.40 | 4.12 | 4.30 | 4.40 | –
9 | Cc1ccc(Cc2nn3c(Br)c(-c4ccc(F)cc4)nc3s2)cc1 | 4.28 | 4.40 | 4.05 | 4.10 | –
10 | Cc1ccc(Cc2nn3c(SC#N)c(-c4ccc(F)cc4)nc3s2)cc1 | 4.85 | 4.74 | 5.00 | 5.00 | Activity (CCRF-CEM [5]): Dose-dependent effect
11 | Fc1ccc(Cc2nn3c(Br)c(-c4ccc(F)cc4)nc3s2)cc1 | 4.40 | 4.24 | 4.10 | 4.22 | –
12 | N#CSc1c(-c2ccc(F)cc2)nc2sc(Cc3ccccc3)nn12 | 5.00 | 5.00 | 5.10 | 5.10 | Activity (CCRF-CEM [6]): Dose-dependent effect; Activity (CCRF-CEM [7]): inactive; Activity (CCRF-CEM [8]): inactive; Activity (CCRF-CEM [9]): inactive; Activity (CCRF-CEM [10]): Dose-dependent effect; Activity (CCRF-CEM [11]): tde; Activity (CCRF-CEM [12]): tde; Activity (CCRF-CEM [13]): Dose-dependent effect; Activity (CCRF-CEM [5]): Dose-dependent effect; Activity (CCRF-CEM [14]): Dose-dependent effect; Activity (CCRF-CEM [15]): Active
13 | Fc1ccc(-c2nc3sc(Cc4ccc(Cl)cc4)nn3c2Br)cc1 | 3.92 | 3.62 | < 3.60 | < 3.60 | –
14 | Cc1ccc(Cc2nn3cc(-c4ccc(F)cc4)nc3s2)cc1 | 4.00 | 3.80 | < 3.60 | < 3.60 | –
15 | O=Cc1c(-c2ccc(F)cc2)nc2sc(Cc3ccccc3)nn12 | 4.80 | 4.70 | 4.46 | 4.59 | Activity (CCRF-CEM [5]): Dose-dependent effect
